# In ChEMBL document CHEMBL1136006, “New PET imaging agent for the serotonin transporter: [(18)F]ACF (2-[(2-amino-4-chloro-5-fluorophenyl)thio]-N,N-dimethyl-benzenmethanamine)” (J Med Chem, 2002):
# Assays:
# Rattus norvegicus [1] = species on record: Rattus norvegicus; experiment: Organ distribution of [18F]ACF radiolabeled compound in rat blood after 240 min; assay type: ADME, organism-based; conditions: in vivo, 4 h
# Outline: (§1)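 Rats, three per time point, under ether anesthesia; 30 μCi tracer in 0.2 mL saline injected into femoral vein. Sacrificed by cardiac excision under ether at 2, 30, 60, 120 or 240 min. Organs removed, weighed and counted; % dose/organ calculated against counts of 1% of initial dose counted at the same time. Average of three rats ± SD.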
# Rattus norvegicus [2] = species on record: Rattus norvegicus; experiment: Ratio of regional brain distribution of [18F]ACF radiolabeled compound in rat hypothalamus to that of cerebellum after 240 min; assay type: ADME, organism-based; conditions: in vivo, 4 h
# Outline: (§2)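 Rats (three per group) under ether anesthesia got 30 μCi tracer in 0.2 mL saline into the femoral vein and were killed by cardiac excision at the stated time. Cortex, striatum, hippocampus, cerebellum, hypothalamus and the rest of brain were dissected, weighed and gamma counted. %dose/g was taken against counts of a diluted initial dose. Regional ratios are each region's %dose/g over cerebellum's. Mean ± SD.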
# Rattus norvegicus [3] = species on record: Rattus norvegicus; experiment: Organ distribution of [18F]ACF radiolabeled compound in rat lung after 120 min; assay type: ADME, organism-based; conditions: in vivo, 2 h; outline: as §1
# Rattus norvegicus [4] = species on record: Rattus norvegicus; experiment: Organ distribution of [18F]-ACF radiolabeled compound in rat skin after 60 min; assay type: ADME, organism-based; conditions: in vivo, 1 h
# Outline: (§3)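 Under ether anesthesia, 30 μCi no-carrier-added tracer in 0.2 mL saline injected into the femoral vein. Rats killed by cardiac excision at the stated time. Organs were removed, weighed and counted; % dose/organ was calculated against counts of a 1% initial-dose standard. Three rats per time, average ± SD.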
# Rattus norvegicus [5] = species on record: Rattus norvegicus; experiment: Organ distribution of [18F]ACF radiolabeled compound in rat bone after 60 min; assay type: ADME, organism-based, Bone element; conditions: in vivo, 1 h; outline: as §1
# Rattus norvegicus [6] = species on record: Rattus norvegicus; experiment: Organ distribution of [18F]-ACF radiolabeled compound in rat skin after 30 min; assay type: ADME, organism-based; conditions: in vivo, 0.5 h; outline: as §3
# Rattus norvegicus [7] = species on record: Rattus norvegicus; experiment: Regional brain distribution of [18F]ACF radiolabeled compound in rat hippocampus after 240 min; assay type: ADME, organism-based; conditions: in vivo, 4 h; outline: as §2
# Rattus norvegicus [8] = experiment: Ratio of effect of pretreatment with nisoxatine with a dose of 2 mg/kg (i.v.) on specific binding of [18F]ACF in rat brain cerebellum to that of cerebellum; assay type: ADME, organism-based; set-up: dose 2 mg/kg, route intravenous; conditions: in vivo, iv
# Outline: (§4)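 Rats (three per point) pretreated iv with competing drug at 2 mg/kg or saline (control) 5 min before iv [18F]ACF (50 μCi). At 1 h post tracer, brain regions (cortex, striatum, hippocampus, cerebellum, hypothalamus, remainder) dissected, weighed, counted as % dose/g and expressed as ratio to cerebellum. Average ± SD; ANOVA with Dunnett's test vs saline controls, p < 0.05.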
# Rattus norvegicus [9] = experiment: Ratio of effect of pretreatment with nisoxatine with a dose of 2 mg/kg (i.v.) on specific binding of [18F]ACF in rat brain striatum to that of cerebellum; assay type: ADME, organism-based; set-up: dose 2 mg/kg, route intravenous; conditions: in vivo, iv; outline: as §4
# Rattus norvegicus [10] = species on record: Rattus norvegicus; experiment: Ratio of regional brain distribution of [18F]-ACF radiolabeled compound in rat hippocampus to that of cerebellum after 2 min; assay type: ADME, organism-based; conditions: in vivo
# Outline: (§5)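 Rats, three per time point, given 30 μCi tracer in 0.2 mL saline into femoral vein under ether anesthesia; killed at 2, 30, 60, 120 or 240 min. Cortex, striatum, hippocampus, cerebellum, hypothalamus and rest of brain dissected, weighed, counted; % dose/g against diluted initial dose, then each region divided by cerebellum. Average of three rats ± SD.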
# Rattus norvegicus [11] = species on record: Rattus norvegicus; experiment: Regional brain distribution of [18F]ACF radiolabeled compound in rat remainder (rest of brain) after 120 min; assay type: ADME, organism-based; conditions: in vivo, 2 h; outline: as §2
# Rattus norvegicus [12] = species on record: Rattus norvegicus; experiment: Organ distribution of [18F]-ACF radiolabeled compound in rat muscle after 60 min; assay type: ADME, organism-based, Muscle tissue; conditions: in vivo, 1 h; outline: as §3
# Rattus norvegicus [13] = experiment: Effect of pretreatment with nisoxatine with a dose of 2 mg/kg (i.v.) on specific binding of [18F]ACF in rat brain remainder; assay type: ADME, organism-based; set-up: dose 2 mg/kg, route intravenous; conditions: in vivo, iv
# Outline: (§6)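 Rats pretreated iv with drug (2 mg/kg) or saline 5 min before iv [18F]ACF (50 μCi). Sacrificed 1 h after tracer. Brain regions were dissected, weighed and counted, and % dose/g was calculated against a diluted initial dose. Drug-treated rats were compared with saline controls by ANOVA/Dunnett's test (p<0.05). Three rats per point, average ± SD.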
# Rattus norvegicus [14] = species on record: Rattus norvegicus; experiment: Regional brain distribution of [18F]-ACF radiolabeled compound in rat cortex after 240 min; assay type: ADME, organism-based; conditions: in vivo, 4 h; outline: as §2
# Rattus norvegicus [15] = experiment: Effect of pretreatment with nisoxatine with a dose of 2 mg/kg (i.v.) on specific binding of [18F]ACF in rat brain hypothalamus; assay type: ADME, organism-based; set-up: dose 2 mg/kg, route intravenous; conditions: in vivo, iv; outline: as §6
# Rattus norvegicus [16] = experiment: Ratio of effect of pretreatment with (+)-McN5652 with a dose of 2 mg/kg (i.v.) on specific binding of [18F]-ACF in rat brain hippocampus to that of cerebellum; assay type: ADME, organism-based; set-up: dose 2 mg/kg, route intravenous; conditions: in vivo, iv; outline: as §4
# Rattus norvegicus [17] = species on record: Rattus norvegicus; experiment: Ratio of regional brain distribution of [18F]ACF radiolabeled compound in rat cortex to that of cerebellum after 2 min; assay type: ADME, organism-based; conditions: in vivo; outline: as §2
# Rattus norvegicus [18] = experiment: Ratio of effect of pretreatment with nisoxatine with a dose of 2 mg/kg (i.v.) on specific binding of [18F]ACF in rat brain hypothalamus to that of cerebellum; assay type: ADME, organism-based; set-up: dose 2 mg/kg, route intravenous; conditions: in vivo, iv; outline: as §4
# Rattus norvegicus [19] = experiment: Ratio of effect of pretreatment with methylphenidate with a dose of 2 mg/kg (i.v.) on specific binding of [18F]ACF in rat brain striatum to that of cerebellum; assay type: ADME, organism-based; set-up: dose 2 mg/kg, route intravenous; conditions: in vivo, iv; outline: as §4
# Rattus norvegicus [20] = species on record: Rattus norvegicus; experiment: Organ distribution of [18F]-ACF radiolabeled compound in rat spleen after 60 min; assay type: ADME, organism-based; conditions: in vivo, 1 h; outline: as §1
# Rattus norvegicus [21] = experiment: Ratio of effect of pretreatment with methylphenidate with a dose of 2 mg/kg (i.v.) on specific binding of [18F]-ACF in rat brain remainder to that of cerebellum; assay type: ADME, organism-based; set-up: dose 2 mg/kg, route intravenous; conditions: in vivo, iv; outline: as §4
# Rattus norvegicus [22] = species on record: Rattus norvegicus; experiment: Regional brain distribution of [18F]ACF radiolabeled compound in rat cerebellum after 60 min; assay type: ADME, organism-based; conditions: in vivo, 1 h; outline: as §2
# Rattus norvegicus [23] = species on record: Rattus norvegicus; experiment: Organ distribution of [18F]ACF radiolabeled compound in rat blood after 30 min; assay type: ADME, organism-based; conditions: in vivo, 0.5 h; outline: as §1
# Rattus norvegicus [24] = species on record: Rattus norvegicus; experiment: Regional brain distribution of [18F]ACF radiolabeled compound in rat remainder (rest of brain) after 2 min; assay type: ADME, organism-based; conditions: in vivo; outline: as §2
# Rattus norvegicus [25] = species on record: Rattus norvegicus; experiment: Ratio of regional brain distribution of [18F]ACF radiolabeled compound in rat hippocampus to that of cerebellum after 60 min; assay type: ADME, organism-based; conditions: in vivo, 1 h; outline: as §2
# Rattus norvegicus [26] = species on record: Rattus norvegicus; experiment: Regional brain distribution of [18F]-ACF radiolabeled compound in rat cerebellum after 240 min; assay type: ADME, organism-based; conditions: in vivo, 4 h; outline: as §2
# Rattus norvegicus [27] = species on record: Rattus norvegicus; experiment: Ratio of regional brain distribution of [18F]ACF radiolabeled compound in rat cerebellum to that of cerebellum after 30 min; assay type: ADME, organism-based; conditions: in vivo, 0.5 h; outline: as §2
# Rattus norvegicus [28] = species on record: Rattus norvegicus; experiment: Organ distribution of [18F]-ACF radiolabeled compound in rat muscle after 2 min; assay type: ADME, organism-based, Muscle tissue; conditions: in vivo; outline: as §3
# Rattus norvegicus [29] = species on record: Rattus norvegicus; experiment: Organ distribution of [18F]ACF radiolabeled compound in rat spleen after 2 min; assay type: ADME, organism-based; conditions: in vivo; outline: as §1
# Rattus norvegicus [30] = species on record: Rattus norvegicus; experiment: Organ distribution of [18F]-ACF radiolabeled compound in rat heart after 240 min; assay type: ADME, organism-based; conditions: in vivo, 4 h; outline: as §3
# Rattus norvegicus [31] = species on record: Rattus norvegicus; experiment: Ratio of regional brain distribution of [18F]ACF radiolabeled compound in rat cortex to that of cerebellum after 60 min; assay type: ADME, organism-based; conditions: in vivo, 1 h; outline: as §2
# Rattus norvegicus [32] = species on record: Rattus norvegicus; experiment: Ratio of regional brain distribution of [18F]-ACF radiolabeled compound in rat hippocampus to that of cerebellum after 240 min; assay type: ADME, organism-based; conditions: in vivo, 4 h; outline: as §5
# Rattus norvegicus [33] = species on record: Rattus norvegicus; experiment: Organ distribution of [18F]-ACF radiolabeled compound in rat lung after 30 min; assay type: ADME, organism-based; conditions: in vivo, 0.5 h; outline: as §3
# Rattus norvegicus [34] = species on record: Rattus norvegicus; experiment: Regional brain distribution of [18F]ACF radiolabeled compound in rat cerebellum after 30 min; assay type: ADME, organism-based; conditions: in vivo, 0.5 h; outline: as §2
# Rattus norvegicus [35] = species on record: Rattus norvegicus; experiment: Ratio of regional brain distribution of [18F]-ACF radiolabeled compound in rat striatum to that of cerebellum after 240 min; assay type: ADME, organism-based; conditions: in vivo, 4 h; outline: as §2
# Rattus norvegicus [36] = experiment: Effect of pretreatment with methylphenidate with a dose of 2 mg/kg (i.v.) on specific binding of [18F]ACF in rat brain cortex; assay type: ADME, organism-based; set-up: dose 2 mg/kg, route intravenous; conditions: in vivo, iv; outline: as §6
smiles,measurement,setting,value
CN(C)Cc1ccccc1Sc1cc(F)c(Cl)cc1N,Dose/g,Rattus norvegicus [1],2.33 % dose/organ
same,Ratio,Rattus norvegicus [2],2.37
same,Dose/g,Rattus norvegicus [3],0.32 % dose/organ
same,Dose/g,Rattus norvegicus [4],5.97 % dose/organ
same,Dose/g,Rattus norvegicus [5],0.08 % dose/organ
same,Dose/g,Rattus norvegicus [6],6.51 % dose/organ
same,Dose/g,Rattus norvegicus [7],0.04%
same,Ratio,Rattus norvegicus [8],1
same,Ratio,Rattus norvegicus [9],2.5
same,Ratio,Rattus norvegicus [10],1.24
same,Dose/g,Rattus norvegicus [11],0.12%
same,Dose/g,Rattus norvegicus [12],7.69 % dose/organ
same,Dose/g,Rattus norvegicus [13],0.41%
same,Dose/g,Rattus norvegicus [14],0.03%
same,Dose/g,Rattus norvegicus [15],0.55%
same,Ratio,Rattus norvegicus [16],1.93
same,Ratio,Rattus norvegicus [17],1.84
same,Ratio,Rattus norvegicus [18],2.89
same,Ratio,Rattus norvegicus [19],2.75
same,Dose/g,Rattus norvegicus [20],0.13 % dose/organ
same,Ratio,Rattus norvegicus [21],2.23
same,Dose/g,Rattus norvegicus [22],0.15%
same,Dose/g,Rattus norvegicus [23],4.52 % dose/organ
same,Dose/g,Rattus norvegicus [24],1.69%
same,Ratio,Rattus norvegicus [25],2.91
same,Dose/g,Rattus norvegicus [26],0.02%
same,Ratio,Rattus norvegicus [27],1
same,Dose/g,Rattus norvegicus [28],14.3 % dose/organ
same,Dose/g,Rattus norvegicus [29],0.64 % dose/organ
same,Dose/g,Rattus norvegicus [30],0.04 % dose/organ
same,Ratio,Rattus norvegicus [31],2.1
same,Ratio,Rattus norvegicus [32],1.99
same,Dose/g,Rattus norvegicus [33],1.76 % dose/organ
same,Dose/g,Rattus norvegicus [34],0.37%
same,Ratio,Rattus norvegicus [35],2.35
same,Dose/g,Rattus norvegicus [36],0.35%
